# An excerpt weighted towards active compounds, which were near 2.2% of everything screened.
# PPC-1+TRAIL kill: compounds killing PPC-1 cancer cells with TRAIL present, primary screen, TRAIL potentiator project, ATPLite luminescence, uHTS | PPC-1 cells + TRAIL, ATPLite viability luminescence | cell killing (% activity), % at 4 µM or 5 µM | 220,000 compounds, 0.41% hits | AID 1443, 2008;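 active means cell killing above 50% in the first pass at 4 µM, then a duplicate retest at 5 µM averaging 50% or more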;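 further: plate controls were cells with TRAIL plus DMSO for no effect and medium-only wells lacking cells for full effect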
# NF-kB neuron act: activators of NF-kB expression in neurons, primary screen, cell-based, HTS; human neuronal cells, NF-kB reporter expression; stronger effect = higher value; fold change at 12.5 µM; 190,000 compounds, 1.6% hits; in the data active means fold change above about 3.3
# FLuc act counter: FLuc activators, initial screening, artefact control for FLuc-dependent activation tests, biochemical, ATPlite luminescence; AID 1027, 2008; Luciferin 4-monooxygenase (Photinus pyralis), P08659; ATPlite luciferase biochemical, 10 min; 0 = ATP-free wells, 1 = DMSO control; 200,000 tested, under 10 active; activation factor at 10 µM;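 active means luciferase activation factor, scaled between plate controls, of at least 2 with compound at 10 µM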
# Target sequence (P08659 whole entry, looked up): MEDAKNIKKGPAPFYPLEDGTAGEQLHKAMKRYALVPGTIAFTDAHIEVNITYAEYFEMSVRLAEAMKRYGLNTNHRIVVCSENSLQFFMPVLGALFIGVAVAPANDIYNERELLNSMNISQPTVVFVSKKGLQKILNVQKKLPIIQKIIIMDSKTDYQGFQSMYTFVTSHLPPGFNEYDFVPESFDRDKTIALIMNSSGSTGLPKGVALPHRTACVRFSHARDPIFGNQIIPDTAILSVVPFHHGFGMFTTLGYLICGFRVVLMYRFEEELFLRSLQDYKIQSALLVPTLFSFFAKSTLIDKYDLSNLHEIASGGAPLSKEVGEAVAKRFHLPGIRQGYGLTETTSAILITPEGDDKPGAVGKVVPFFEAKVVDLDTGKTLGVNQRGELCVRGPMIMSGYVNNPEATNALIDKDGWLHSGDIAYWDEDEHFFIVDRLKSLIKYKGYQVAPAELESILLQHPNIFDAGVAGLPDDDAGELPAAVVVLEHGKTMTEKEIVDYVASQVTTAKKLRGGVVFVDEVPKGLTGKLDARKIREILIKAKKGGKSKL
#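 Material: Luciferase/luciferin reagent mix | Doses: Test compounds dosed from 2 mM stocks in 100% DMSO | Timing: 10 min incubation after luciferase reagent addition, room temperature | Measured by: Luminescence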
# FLuc inhib CS: firefly luciferase enzyme inhibitors, primary screen, artefact control for luciferase-based inhibitor screens, biochemical, luminescence, ATPLite. Luciferin 4-monooxygenase (Photinus pyralis), P08659. 10 min. inhibition, % at 10 µM. 200,000 compounds, 1.5% hits. AID 1006, 2008;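 active means inhibition above about 50% when tested at 10 µM, limit read from the data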
# TRAIL sens C8: viability loss with TRAIL in NB7+C8 cells, primary screen, TRAIL sensitizer project, cell-based, ATPlite luminescence; inhibition (viability loss, TRAIL sensitization), % at 10 µM; 360,000 compounds, 1% hits; AID 624354, 2012;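 active means compounds causing at least 50% loss of cell viability in the single-dose screen, relative to plate controls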
# APP 5'UTR act: activators of APP 5'UTR luciferase reporter, primary screen, SH-SY5Y cells | SH-SY5Y APP 5'UTR luciferase reporter, luminescence; zero percent = DMSO vehicle wells | activation, % at 2 µM | 190,000 compounds, 1% hits;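 active means activation above a set limit, based on mean plus 3 SD of controls, cut at about 140% in these data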
# Active calls of the source: *; / = no result given.
SMILES,PPC-1+TRAIL kill,NF-kB neuron act,FLuc act counter,FLuc inhib CS,TRAIL sens C8,APP 5'UTR act
O=C(c1ccc(F)cc1)c1cnc(Nc2ccccc2)s1,40.2,2.44,0.4,61.9*,61.0*,125.8
COc1ccc(C(=S)Nc2ccc(N(C)C)cc2)cc1,31.7,5.42*,0.7,33.7,24.4,170.3*
CSCCC(C(=O)Nc1c(C)cccc1C)n1c(COc2ccc(C)cc2)nc2ccccc21 (stereo not given),/,/,/,/,12.9,/
CCOc1ccc(CCN2C(=S)N([C@@H](Cc3ccc(O)cc3)CN3CCC[C@@H]3CN3C(=S)NC[C@@H]3CC(C)C)C[C@@H]2Cc2ccc(O)cc2)cc1,/,/,/,/,0.5,/
Cc1ccc(CNC(=O)c2ccc([N+](=O)[O-])o2)cc1,-8.1,3.55*,1.1,-7.5,10.5,4.7
O=C(Nc1ncccn1)c1ccc([N+](=O)[O-])o1,13.5,1.59,1,1.1,13.3,8.6
O=C1Nc2ccccc2-c2nnnn2C1N1CCCCC1 (stereo not given),/,/,/,/,8.2,/
Cc1cc(NC(=O)c2cc(-c3ccc(C)c(C)c3)nc3ccccc23)no1,5.8,1.03,0.7,26.9,8.0,5.6
O=C(N=Nc1ccc(NOC(=O)c2ccccc2Br)cc1)c1ccccc1O,47.5,1.45,0.4,61.2*,/,16.4
Cc1ccc(C(=O)NCCc2ccc(F)cc2)s1,27.4,4.19*,0.6,38.4,24.2,161.7*
COc1ccc(C(=O)NCCSc2ccccn2)cc1,7.4,3.92*,0.8,19.4,6.1,242.2*
O=C(Nc1ccccc1Cl)c1cc(C2CCCCN2C(=O)CCCc2ccccc2)on1 (stereo not given),/,/,/,/,1.0,/
COc1ccc(NC(=O)c2ccc(-c3csc(C)n3)cc2)cc1,/,/,/,/,36.9,/
COc1ccc(NC(=O)c2cc(C3CCCCN3C(=O)CCCc3ccccc3)on2)c(C)c1 (stereo not given),/,/,/,/,-27.4,/
O=C(Nc1ccc(Oc2ccccc2)cc1)c1ccc2nc([C@@H]3O[C@H](CO)[C@H](O)[C@H](O)[C@H]3O)[nH]c2c1,/,/,/,/,6.8,/
O=C(Cc1cccs1)N/N=C/C=C/c1ccccc1,-9.6,1.4,1,3.8,9.0,33.7
COc1cc2sc3ccc(C#CC4(O)CCCCC4)cc3c(=O)c2cc1OC,/,/,/,/,75.0*,/
CCCCNC(=O)c1[nH]c(C2CCNCC2)nc1-c1cccc(C(F)(F)F)c1,/,/,/,/,-1.9,/
Cc1ccc(C)c(C(O)c2ncc(-c3cccc(C(F)(F)F)c3)[nH]2)c1 (stereo not given),/,/,/,/,-8.0,/
CS(=O)(=O)Nc1cccc(-c2cc(NC=O)c3ncc(-c4ccc(F)c(Cl)c4)n3c2)c1,/,/,/,/,1.9,/
CC(=O)c1c(C)[nH]c(C(=O)NCCc2ccccc2)c1C,29.4,3.44*,0.7,30.4,13.5,131.4
CC(=O)c1cccc(NC(=S)NC(=O)c2ccccc2)c1,16.7,3.77*,0.7,34.5,8.6,70.9
COCCNC(=O)C1CCCN(C(=O)COc2ccc(C(C)(C)C)cc2)CC1 (stereo not given),/,/,/,/,12.4,/
Cc1ccc(-c2nnc(NC(=O)c3ccco3)o2)c(C)c1,/,/,/,/,55.2*,/
COc1ccc(C(=O)O/N=C(\N)c2ccc(OC)c(OC)c2)cc1,/,/,/,/,61.5*,/
SMILES,PPC-1+TRAIL kill,NF-kB neuron act,FLuc act counter,FLuc inhib CS,TRAIL sens C8,APP 5'UTR act
Cc1ccc(-n2nnc(-c3ccnc4ccccc34)n2)cc1,-2.9,4.16*,0.5,47.5,25.8,111.0
O=C(Nc1nc2ccc(F)cc2s1)c1cccs1,17.1,7.38*,0.5,50.5*,33.7,111.8
CC[C@H](C)[C@H]1O[C@]2(CC[C@@H]1C)C[C@@H]1C[C@@H](CC=C(C)[C@@H](O[C@H]3C[C@H](OC)[C@@H](O[C@H]4C[C@H](OC)[C@@H](O)[C@H](C)O4)[C@H](C)O3)[C@@H](C)C=CC=C3CO[C@@H]4[C@H](O)C(C)=C[C@@H](C(=O)O1)[C@]34O)O2,/,/,/,/,71.0*,/
CC1(C(=O)NS(=O)(=O)Cc2ccccc2C(F)(F)F)CCN1C(=O)Cc1ccccc1 (stereo not given),/,/,/,/,9.1,/
CC(C)Oc1cccc(C(=O)Nc2ccc(Br)cc2F)c1,23.1,6.07*,0.5,48.0,43.2,139.2*
CCC(C)(C)c1ccc(Oc2cccc(C(=O)O)c2)cc1,-3.9,/,/,/,18.2,/

# Bioassay records as filed in PubChem BioAssay.
